# Hit rate of the full screen: of about 120,000 compounds, about 20 (0.02%) were called active.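 Rule for the calls: active = inhibition above 30.3% in the primary screen of four-compound pools, then above 30% when the compound was retested; inconclusive = passed the primary limit but could not be retested; inactive = the rest.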 This excerpt belongs to a sample that is enriched for actives.
# Test: clotrimazole potentiators killing C. albicans biofilm, primary screen, 4-compound mixtures (AID 1242);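 note: compounds exposed to preformed 24 h biofilms for 48 h; 0% = untreated biofilm control and 100% = clotrimazole plus chlorhexidine kill blank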
# Conditions: C. albicans biofilm persisters + clotrimazole, fluorescence viability, primary screen in compound mixtures, stronger effect = higher value
# Summary of the method: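 Incubation: 24 h biofilm formation, then 48 h compound exposure, 37 °C | Material: C. albicans biofilms | Buffer or medium: RPMI/MOPS medium, pH 7.0 | Measured by: 2-h Alamar Blue fluorescence, 535/590 nm excitation/emission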
# [1] = measured here: individual compound retest, at 61 µM
structure (smiles),measurement,setting,value
CCOC(=O)CN/C=C(\C#N)c1ccc(F)cc1,inhibition,at 7.6 µM unless noted,12.8% (inactive)
O=C(Nc1ccc(Cl)cc1)/C(=C1\CCCN1)[N+](=O)[O-],inhibition,at 7.6 µM unless noted,18.1% (inactive)
O=C(CSc1nnc(SCc2ccc(F)cc2)s1)Nc1ccc(C(=O)O)cc1,inhibition,at 7.6 µM unless noted,12.3% (inactive)
COC(=O)c1nn(-c2cccc(Cl)c2)ccc1=O,inhibition,at 7.6 µM unless noted,12.6% (inactive)
CCOC(=O)CCNC(=O)N1CCCC(C(=O)c2ccccc2SC)C1 (centres undefined),inhibition,at 7.6 µM unless noted,27% (inactive)
CN1C=CC=C/C1=C1\SC(=S)N(Cc2ccccc2)C1=O,inhibition,at 7.6 µM unless noted,20.5% (inactive)
COCCN1C2=C(COC(C)(C)C2)C(=S)NC1c1ccccc1 (centres undefined),inhibition,at 7.6 µM unless noted,14% (inactive)
CC(=O)NCC(=O)N1CCCC(C(=O)c2ccc3c4c(cccc24)CC3)C1 (centres undefined),inhibition,at 7.6 µM unless noted,0.67% (inactive)
CC(=O)NC(NC(=S)Nc1c(C)n(C)n(-c2ccccc2)c1=O)C(Cl)(Cl)Cl (centres undefined),inhibition,at 7.6 µM unless noted,12% (inactive)
COc1ccc(/C=C/CN2CCCC(C(=O)c3cc(F)ccc3F)C2)cc1 (centres undefined),inhibition,at 7.6 µM unless noted,8.39% (inactive)
C/C=N/N(c1ccccc1)c1ccccc1,inhibition,at 7.6 µM unless noted,26.1% (inactive)
O=C(Nc1ccccc1C(=O)O)c1cc(S(=O)(=O)N2CCCCC2)cs1,inhibition,at 7.6 µM unless noted,-7.15% (inactive)
O=C(Nc1ccc(S(=O)(=O)Nc2nccs2)cc1)c1cc(=O)[nH]c2ccccc12,inhibition,at 7.6 µM unless noted,21.7% (inactive)
O=C(Cc1ccc(Cl)cc1)NCc1nc(-c2ccccc2)no1,inhibition,at 7.6 µM unless noted,11.6% (inactive)
COC(=O)C1=C(C(=O)OC)C(c2cc([N+](=O)[O-])ccc2O)c2sc(=O)[nH]c2S1 (centres undefined),inhibition,at 7.6 µM unless noted,12.9% (inactive)
COc1ccc(C2CC(c3cccs3)=NN2C(=O)CSc2nnc(N)s2)cc1OC (centres undefined),inhibition,at 7.6 µM unless noted,2.04% (inactive)
Cc1ccc(Cl)cc1NC(=O)COC(=O)CC(C)(C)C,inhibition,at 7.6 µM unless noted,18.1% (inactive)
CC(C)(C)OC(=O)NCCCCCC(=O)N/N=C/c1coc2ccccc2c1=O,inhibition,at 7.6 µM unless noted,21.8% (inactive)
CCC(C)(C)NC(=O)CN(Cc1cccs1)C(=O)CNS(=O)(=O)c1ccc(F)cc1,inhibition,at 7.6 µM unless noted,7.21% (inactive)
COc1cccc2c(N/N=C/c3ccco3)cc(C)nc12,inhibition,at 7.6 µM unless noted,8.66% (inactive)
COc1cccc(C2Nc3cccc4cccc(c34)N2)c1,inhibition,at 7.6 µM unless noted,25.2% (inactive)
O=C(NC1CCCCC1)c1cc(C2CC2)on1,inhibition,at 7.6 µM unless noted,7.38% (inactive)
CCCCC(NC(=O)c1cccc(Br)c1)C(=O)O (centres undefined),inhibition,at 7.6 µM unless noted,22.6% (inactive)
CCOC(=O)c1cc(-c2ccc(F)cc2)n(CC(=O)NCc2ccccn2)c1C,inhibition,at 7.6 µM unless noted,14% (inactive)
CCN1/C(=C/c2ccc3ccc(C)cc3[n+]2CC)Sc2ccccc21,inhibition,at 7.6 µM unless noted,9.78% (inactive)
CCN1/C(=C\c2ccc3ccccc3[n+]2CC)Sc2cc(C)ccc21,inhibition,at 7.6 µM,31.3% (active)
same,inhibition,[1],72.3%
CCC(=O)/C=C1\Sc2ccccc2N1CC,inhibition,at 7.6 µM unless noted,17% (inactive)
C#CCNc1ccc(C(=O)OCC)cc1,inhibition,at 7.6 µM unless noted,15.4% (inactive)
CC1CC(C)CN(CCC(=O)Nc2ccc3c(c2)CCC3)C1 (centres undefined),inhibition,at 7.6 µM unless noted,16.6% (inactive)
C=CCN1CC(C)/C(=N\O)CC1C (centres undefined),inhibition,at 7.6 µM unless noted,26.7% (inactive)
O=C(NCCCN1CCOCC1)c1ccccc1NS(=O)(=O)c1ccc(Br)cc1,inhibition,at 7.6 µM unless noted,20.1% (inactive)
CC(OC(=O)c1ccccc1OCc1ccc(Cl)cc1)C(N)=O (centres undefined),inhibition,at 7.6 µM unless noted,9.56% (inactive)
COc1ccc(NC(=O)CSc2nc(C)cs2)cc1,inhibition,at 7.6 µM unless noted,-9.15% (inactive)
Cc1ccc2cc(/C=N/NC(=O)[C@@H]3CCCN3)c(Cl)nc2c1,inhibition,at 7.6 µM,36% (inactive)
same,inhibition,[1],-44.1%
COc1ccc(C(=O)N/N=C(\C)CC(=O)Nc2ccc(Cl)cn2)cc1,inhibition,at 7.6 µM unless noted,14.5% (inactive)
CC(C)Cc1nc(Cl)c(C#N)c2c1CCC2,inhibition,at 7.6 µM unless noted,20.6% (inactive)
Cc1nc(N)[nH]c(=O)c1Oc1cccc(C(F)(F)F)c1,inhibition,at 7.6 µM unless noted,25.2% (inactive)
CCn1ccnc1CN1CCCC(C(=O)c2ccc3c4c(cccc24)CC3)C1 (centres undefined),inhibition,at 7.6 µM unless noted,13.8% (inactive)
CC(=O)Nc1ccc(S(=O)(=O)Nc2nccc(/C=C/c3ccccc3F)n2)cc1,inhibition,at 7.6 µM unless noted,25.1% (inactive)
COc1ccc(CCNC(=O)C(=O)NCc2ccccc2C)cc1OC,inhibition,at 7.6 µM unless noted,25.3% (inactive)
COCCNc1nc(-c2ccccc2)nc2c1oc1ccccc12,inhibition,at 7.6 µM unless noted,17.2% (inactive)
O=C(NCC1CCCO1)c1ccccc1-c1nc(-c2ccccc2Cl)no1 (centres undefined),inhibition,at 7.6 µM unless noted,16.1% (inactive)
Cc1cc(NC(=O)CSCc2ccccc2C)no1,inhibition,at 7.6 µM unless noted,13.5% (inactive)
O=C(NCCCN1CCOCC1)c1ccc([N+](=O)[O-])cc1[N+](=O)[O-],inhibition,at 7.6 µM unless noted,15.2% (inactive)
O=C(NCCN1CCOCC1)Nc1cccc(Cl)c1,inhibition,at 7.6 µM unless noted,20.6% (inactive)
O=C(CCC(=O)N1CCCC1)Nc1ccc([N+](=O)[O-])cc1,inhibition,at 7.6 µM unless noted,11.9% (inactive)
COc1ccc(Cn2c(O)c(/C=C3/C=CC=N3)c(=O)[nH]c2=O)cc1,inhibition,at 7.6 µM unless noted,11.9% (inactive)
